These results are taken from ChEMBL document CHEMBL4339193, “Phenotypic Screening-Based Identification of 3,4-Disubstituted Piperidine Derivatives as Macrophage M2 Polarization Modulators: An Opportunity for Treating Multiple Sclerosis” (J Med Chem, 2019).

SMILES strings stand for the structures. Active and inactive are the calls of the source. The calls are words filed in the database; no cut-off is given here.

The subject of series [1] is BMDM. Put plainly: Inhibition of LPS-induced M1 polarization in C57BL/6J mouse BMDM cells assessed as down regulation of CD86 expression measured after 24 hrs by FACS analysis. The format is functional, cell-based. In outline:
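BMDMs pretreated with 50 ng/ml LPS for 24 h, then given compound (300 nM, or a range of concentrations) for 24 h. Stained for F4/80 and CD86; % CD86+F4/80+ cells read by flow cytometry. Mean ± SEM, at least three independent experiments.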
In general terms: Flow cytometry measures light scatter and fluorescence of single cells or particles in a stream.

The test system of series [2] is RAW264.7. Put plainly: Modulation of M2 polarization in mouse RAW264.7 cells assessed as up regulation of IL13 mRNA expression at 300 nM measured after 24 hrs by qRT-PCR analysis. The format is functional, cell-based.
Series [3] has as its target T1, Signal transducer and transcription activator 6 (Mus musculus) (UniProt P52633).
T1 sequence (whole entry): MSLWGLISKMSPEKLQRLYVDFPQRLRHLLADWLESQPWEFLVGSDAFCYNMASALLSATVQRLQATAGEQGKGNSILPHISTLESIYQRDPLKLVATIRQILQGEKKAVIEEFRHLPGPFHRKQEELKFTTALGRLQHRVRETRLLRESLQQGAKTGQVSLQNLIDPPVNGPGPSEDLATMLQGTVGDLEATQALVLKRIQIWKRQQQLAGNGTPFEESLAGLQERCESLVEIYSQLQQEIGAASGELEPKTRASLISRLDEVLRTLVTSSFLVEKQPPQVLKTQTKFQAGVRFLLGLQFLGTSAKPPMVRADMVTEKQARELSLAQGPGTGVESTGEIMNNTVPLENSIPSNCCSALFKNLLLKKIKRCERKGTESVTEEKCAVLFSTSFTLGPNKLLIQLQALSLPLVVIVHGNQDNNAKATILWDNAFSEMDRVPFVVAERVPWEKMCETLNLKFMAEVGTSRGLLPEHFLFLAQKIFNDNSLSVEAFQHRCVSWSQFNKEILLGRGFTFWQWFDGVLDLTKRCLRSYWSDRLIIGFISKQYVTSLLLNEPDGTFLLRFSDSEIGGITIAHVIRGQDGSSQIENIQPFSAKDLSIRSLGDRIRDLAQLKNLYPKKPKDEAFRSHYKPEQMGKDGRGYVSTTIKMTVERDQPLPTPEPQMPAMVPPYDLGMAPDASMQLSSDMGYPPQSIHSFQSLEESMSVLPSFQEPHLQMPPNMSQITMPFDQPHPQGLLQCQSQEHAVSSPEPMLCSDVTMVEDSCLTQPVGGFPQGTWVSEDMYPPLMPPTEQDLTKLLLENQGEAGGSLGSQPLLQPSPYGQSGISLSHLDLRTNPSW
Put plainly: Stimulation of STAT6 phosphorylation at […] residue in mouse RAW264.7 cells at 300 nM measured after 4 to 24 hrs by Western blot analysis. It counts as cell-based. The method, boiled down: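 Cell lysates separated by SDS-PAGE, transferred to PVDF and probed for Akt, p-Akt(308), p-Akt(473), Stat3, p-Stat3(Y705), Stat6 and p-Stat6; ECL detection, GAPDH as loading control.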
A general note: Immunoblotting shows a protein as a band on a membrane.

For series [4], the system named is RAW264.7. Put plainly: Inhibition of M1 polarization in mouse RAW264.7 cells assessed as down regulation of TNFSF15 mRNA expression at 300 nM measured after 24 hrs by qRT-PCR analysis. It counts as functional, cell-based. (Quantitative PCR measures a nucleic acid by following its amplification.)
The subject of series [5] is Mus musculus. Put plainly: Antiinflammatory activity in C57BL/6J mouse model of MOG (35 to 55 residues)/pertussis toxin/complete Freund's adjuvant-induced experimental allergic encephalomyelitis assessed as effect on dendritic cell population in spleen by measuring change in CD11c level at 200 mg/kg, ig administered daily starting from 7 days post-immunization measured after 13 to 19 days post-immunization by flow cytometry analysis. It counts as functional, organism-based. The method, boiled down:
(§1)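 MOG35-55/CFA EAE mice were dosed daily in saline from day 7 and sampled between days 13 and 19. Spleens and dLNs were mechanically dissociated to single cells. CNS cells came from collagenase IV digestion and a 70%/30% Percoll gradient. Cells were surface-stained with fluorochrome antibodies, including CD4, CD11b, CD11c and MHC-II, and analysed by flow cytometry.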

The test system of series [6] is BMDM. Put plainly: Antiinflammatory activity in LPS-induced C57BL/6J mouse BMDM cells assessed as suppression of M1 macrophage-stimulated Th17 cell population by measuring decrease in Il17 level at 300 nM measured after 48 hrs by ELISA. The format is functional, cell-based. In outline: (§2)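 Supernatant collected from the 72 h coculture of CFSE-labelled naïve CD4+ T cells (anti-CD3/anti-CD28, 500 ng/ml each, 1:1) with BMDMs pretreated 48 h with 50 ng/ml LPS plus 300 nM compound. IFN-γ or IL-17A quantified by ELISA. Mean ± SEM, at least three independent experiments.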

Series [7] concerns BMDM. Put plainly: Antiinflammatory activity in LPS-induced C57BL/6J mouse BMDM cells assessed as suppression of M1 macrophage-stimulated Th1 cell population by measuring decrease in IFNgamma level at 300 nM measured after 48 hrs by ELISA. The format is functional, cell-based. The method, boiled down:
as §2

In series [8] the test system is BMDM. Put plainly: Modulation of M2 polarization in C57BL/6J mouse BMDM cells assessed as up regulation of CD206 expression at 300 nM measured after 24 hrs by FACS analysis. The format is functional, cell-based. In outline: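 BMDMs exposed to compound (300 nM, or a range of concentrations) for 24 h. Stained for F4/80 and CD206; % CD206+F4/80+ cells read by flow cytometry. Mean ± SEM, at least three independent experiments.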

A short description of series [9]: Ratio of AUC (0 to t) to AUC (0 to infinity) in Sprague-Dawley rat at 50 mg/kg, po administered as single dose via gavage. The format is ADME, organism-based. Conditions: in vivo.
The subject of series [10] is Mus musculus. Put plainly: Antiinflammatory activity in C57BL/6J mouse model of MOG (35 to 55 residues)/pertussis toxin/complete Freund's adjuvant-induced experimental allergic encephalomyelitis assessed as effect on Treg cell population in spleen by measuring change in CD4 level at 200 mg/kg, ig administered daily starting from 7 days post-immunization measured after 13 to 19 days post-immunization by flow cytometry analysis. It counts as functional, organism-based. In outline:
as §1

Series [11] deals with RAW264.7. Put plainly: Inhibition of LPS-induced M1 polarization in mouse RAW264.7 cells assessed as down regulation of Mcp1 mRNA expression at 300 nM measured after 24 hrs by qRT-PCR analysis relative to control. It counts as functional, cell-based. In outline: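 RAW264.7 cells pre-treated with LPS (50 ng/ml) for 24 h, then given 300 nM compound for 24 h. Mcp1 mRNA quantified by qRT-PCR relative to control. Mean ± SEM.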

Series [12] deals with Mus musculus. Put plainly: Inhibition of M1 polarization in C57BL/6J mouse model of MOG (35 to 55 residues)/pertussis toxin/complete Freund's adjuvant-induced experimental allergic encephalomyelitis assessed as CD86 level in spleen at 200 mg/kg, ig administered daily starting from 7 days post-immunization measured after 13 to 19 days post-immunization by flow cytometry analysis (reference value: 11.8%). The format is functional. The arrangement: scale not given: the % may be the effect or the level left. The method, boiled down: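 MOG35-55/CFA EAE mice were dosed daily in saline from day 7 and sampled between days 13 and 19. Cells came from spleen and dLN by mechanical dissociation and from CNS by collagenase IV/Percoll. They were stained for F4/80 with CD206 (M2) or CD86 (M1), and each was read by flow cytometry as a percentage of total F4/80+ macrophages.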

Take `Cl.Cn1ncc(Cl)c1-c1ccc(C(=O)N[C@@H]2CNCC[C@H]2c2cccc(F)c2)cc1`: the inhibition entry in series [1] is “Dose-dependent effect”. The result in series [2], in series [6], in series [7] and in series [8] was Active. The outcome in series [3], in [5] and in series [10] was inactive. In addition, the inhibition result in [4] and in [11] was “Active” throughout. Besides, the “Ratio AUC” value in [9] was 98.425%. In series [12], the Activity was 6.9%.
